From PubChem BioAssay
A selection: hits, their analogues and other compounds. The true share with any hit is near 1.2%.
G6PDH CS – L. mesenteroides G6PDH inhibitors, counter-screen for G6PDH-coupled screening assays, biochemical, Leuconostoc mesenteroides enzyme. hit rate 0.12% among 200,000. inhibition, % at 5 µM. Purified L. mesenteroides G6PDH, diaphorase/resazurin coupled fluorescence, 45 min. glucose-6-phosphate dehydrogenase [Leuconostoc mesenteroides]; in the data active means inhibition above about 50%
Diaphorase inh – diaphorase inhibitors and chemical oxidizers, primary screen, counter-screen for diaphorase-coupled primary assays, biochemical, uHTS, resorufin fluorescence; diaphorase resazurin-to-resorufin fluorescence, NADH, 16 min; bacterial (C. kluyveri) enzyme, not human; AID 1217, 2008; hit rate 0.69% among 190,000; inhibition, % at 20 µM;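 active means primary screen inhibition at 20 µM above a set limit, cut at about 50% in these data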;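 further: plate controls were DMSO with full reaction for no effect and wells lacking NADH for full effect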
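Assay system – diaphorase enzyme from Clostridium kluyveri · Amount – diaphorase 0.14 U/mL (working solution) · Times – reaction incubation of 16 min at room temperature · Controls – No-NADH positive control and DMSO neutral control · Signal – resorufin fluorescence 544/590 nm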
Tb hexokinase – Trypanosoma brucei hexokinase 1 inhibitors, primary screen, biochemical, G6PDH-coupled NADH absorbance, MLSCN library | recombinant TbHK1, G6PDH-coupled NADH A340 | inhibition, % at 10 µM | hit rate 0.11% among 220,000;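 active means inhibition of 50% or more in the single-dose primary screen; inactive means inhibition below 50%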
HKDC1 inh – HKDC1 hexokinase inhibitors, primary screen, biochemical, fluorescence, uHTS | recombinant HKDC1, G6PDH/diaphorase resazurin coupled fluorescence | inhibition, % at 20 µM | hit rate 0.16% among 340,000;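 active means inhibition above about 35% when tested at 20 µM, limit read from the data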;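 further: plate controls were DMSO wells with enzyme for no effect and DMSO wells lacking enzyme for full effect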
Target sequence (Q2TB90 whole entry, looked up): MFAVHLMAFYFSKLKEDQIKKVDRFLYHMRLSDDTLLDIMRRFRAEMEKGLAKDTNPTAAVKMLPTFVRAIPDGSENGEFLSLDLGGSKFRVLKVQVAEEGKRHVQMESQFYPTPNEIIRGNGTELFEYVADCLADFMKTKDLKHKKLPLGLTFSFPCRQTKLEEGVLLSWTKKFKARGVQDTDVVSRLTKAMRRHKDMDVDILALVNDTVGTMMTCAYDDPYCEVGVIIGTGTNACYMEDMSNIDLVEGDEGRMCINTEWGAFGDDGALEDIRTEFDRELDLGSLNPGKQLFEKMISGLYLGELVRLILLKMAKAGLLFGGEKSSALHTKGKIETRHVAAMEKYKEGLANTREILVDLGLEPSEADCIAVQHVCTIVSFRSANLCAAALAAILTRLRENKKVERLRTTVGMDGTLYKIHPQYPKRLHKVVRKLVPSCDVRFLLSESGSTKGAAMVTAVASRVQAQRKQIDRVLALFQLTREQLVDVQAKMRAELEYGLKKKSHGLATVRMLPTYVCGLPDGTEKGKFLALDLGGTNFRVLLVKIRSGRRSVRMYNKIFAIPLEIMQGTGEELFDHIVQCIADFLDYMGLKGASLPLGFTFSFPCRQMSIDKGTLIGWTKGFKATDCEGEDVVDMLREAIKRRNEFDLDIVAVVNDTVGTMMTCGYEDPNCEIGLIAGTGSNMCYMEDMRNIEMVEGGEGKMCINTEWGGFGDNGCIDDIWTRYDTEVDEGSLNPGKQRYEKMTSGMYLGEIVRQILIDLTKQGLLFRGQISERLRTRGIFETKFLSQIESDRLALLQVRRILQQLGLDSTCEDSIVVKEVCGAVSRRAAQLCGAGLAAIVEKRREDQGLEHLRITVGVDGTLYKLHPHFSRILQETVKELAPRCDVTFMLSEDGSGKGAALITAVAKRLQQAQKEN
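Test system: recombinant HKDC1 (HK5) hexokinase enzyme, produced in-house / Doses: 20 µM test compound, 1% DMSO / Timing: 90 min, room temperature / Detection: G6PDH/diaphorase-coupled fluorescence, 1 mM NADP, 100 µM resazurin, 525/613 nm / Control set: DMSO wells with and without enzyme mix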
PfG6PD inh – PfG6PD enzyme inhibitors, primary screen, biochemical, fluorescence intensity, uHTS. glucose-6-phosphate dehydrogenase-6-phosphogluconolactonase (Plasmodium falciparum 3D7). PfGluPho enzyme, NADPH resazurin-diaphorase fluorescence. inhibition, % at 20 µM. hit rate 0.78% among 350,000. AID 504690, 2011;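 active means inhibition reaching at least a set limit at 20 µM in the primary screen, cut at about 59% in these data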;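 further: 0% = DMSO wells with substrate and 100% = DMSO wells lacking glucose-6-phosphate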
* = called active by the depositor; . = no result given.

SMILES | G6PDH CS | Diaphorase inh | Tb hexokinase | HKDC1 inh | PfG6PD inh
CN(NC1OC(=O)c2ccccc21)c1ccccc1[N+](=O)[O-] (stereo not drawn) | . | . | -42 | -4 | -13
C/C(=N/Nc1ccc(C(=O)O)cc1)c1ccc(O)c(O)c1O | 25 | 61* | 3 | 3 | -3
CNc1ccc(Br)cc(C(=O)/C=C/c2cccc(OC)c2)c1=O | 24 | 50* | -19 | 26 | 39
Nc1[nH]nc2ncc3cc4ccccc4nc3c12 | 27 | 55* | -9 | 13 | -5
O=C(CCNS(=O)(=O)c1ccc(OC(F)(F)F)cc1)NCCc1c[nH]c2ccccc12 | . | . | . | -4 | 22
C(=N\Nc1nc2ccccc2[nH]1)/c1ccc2ncccc2c1 | . | . | -9 | 14 | -3
C=CCn1c(SCC(=O)c2ccc(O)c(O)c2)nnc1-c1ccccc1OC | 10 | 64* | 37 | -9 | -12
CCOC(=O)[C@@H]1[C@H]2COc3cc(OC)ccc3[C@@H]2N2C(=O)N(c3ccc(F)cc3)C(=O)[C@]12C | . | . | . | -4 | -1
O=C(N/N=C/c1c(O)n(-c2ccc(Cl)cn2)c(=O)c2ccccc12)c1ccncc1 | -1 | 59* | -5 | -10 | -46
NC(=S)N=Nc1ccc(NN=C(N)N)cc1 | . | . | . | 5 | 99*
CCOC(=O)N1CCN(C(=O)c2ccc3c(=O)n(-c4ccc(OC)cc4OC)c(=S)[nH]c3c2)CC1 | 0 | 44 | 4 | 5 | 5
COc1ccccc1-c1nnc2n1N=C(c1ccc(O)c(O)c1)CS2 | 32 | 51* | -23 | -1 | -38
O=C(NCCc1ccc(F)cc1)C1CCC(=O)N(CC2CCCCC2)C1 (stereo not drawn) | . | . | . | . | -12
CCc1ccc(N2C(=O)C3ON(c4ccccc4)C(c4ccco4)C3C2=O)cc1 (stereo not drawn) | 3 | 28 | 3 | 1 | 4
COc1ccc(/C=C2/CCCC(CN(C)C)C2=O)cc1 (stereo not drawn) | . | . | . | 15 | 44
COc1cc(C(=O)O)nc(OC)n1 | 2 | 4 | 1 | -14 | 6
C=CCn1c(C)c(C(C)=O)c(N2CCCC2)nc1=S | 4 | 56* | -1 | 3 | -1
CCOC(=O)N1CCN(C(=O)c2ccc3c(=O)n(-c4ccccc4F)c(=S)[nH]c3c2)CC1 | 0 | 50* | -12 | -2 | -16
CC(Sc1nc2cc(Cl)ccc2s1)C(=O)Nc1cccc(S(=O)(=O)N2CCOCC2)c1 (stereo not drawn) | 8 | 66* | 28 | 6 | 27
COCCn1nnnc1CN1CCN(C(=O)c2ccco2)CC1 | . | . | . | -8 | 1
COC(=O)C[C@H]1C[C@H]2c3cc(NC(=O)Nc4ccc(C(F)(F)F)cc4)ccc3O[C@H]2[C@@H](CO)O1 | . | . | . | . | 1
CC(C)(C)C1=CC(=O)C(N2CCOCC2)=CC1=O | 55* | 32 | -6 | 14 | 50
CC(C)CC(NC(=O)C1CCC(=O)N1)C(=O)NC(CC(C)C)C(=O)N1CCCC1C(N)=O (stereo not drawn) | . | . | . | -8 | -6
COc1ccc(S(=O)(=O)N2CCC(C(=O)N[C@@H](C)C(=O)NCc3cccnc3)CC2)cc1 | . | . | . | . | -7
Cc1ccsc1C=Nc1ccc(O)cc1 | 34 | 40 | 3 | 24 | 84*
SMILES | G6PDH CS | Diaphorase inh | Tb hexokinase | HKDC1 inh | PfG6PD inh
CCCC#Cc1ccc2c(c1)O[C@@H](CN(C)Cc1ccc3c(c1)OCO3)[C@H](C)CN([C@@H](C)CO)S2(=O)=O | . | . | . | . | 45
COc1cc(CNC(=O)C2CC(O)CN2C(=O)Nc2ccccc2)cc(OC)c1OC (stereo not drawn) | . | . | . | . | 12
N=c1c(C(=O)NCc2ccco2)cc2c(=O)n3ccccc3nc2n1Cc1ccccc1 | 7 | 3 | -15 | -3 | 18
Cc1ccc2[nH]c(C(=O)N3CCN(c4cccc(Cl)c4)CC3)cc2c1 | . | . | . | -6 | -10
COc1ccc(-c2cn3c(C)c(C(=O)Nc4cccc(C)n4)sc3n2)cc1 | -1 | 1 | -24 | -15 | 62*
C/C(Cl)=C\Cn1c(NCCc2ccccc2)nc2c1c(=O)n(C)c(=O)n2C | 4 | -1 | -3 | -4 | 10
Cn1c(/N=C/c2c(O)ccc3ccccc23)nc2ccccc21 | 12 | 77* | 39 | 54* | 76*
O=C(/C=C/c1ccccc1)NC(NC(=S)Nc1cccc(Cl)c1)C(Cl)(Cl)Cl (stereo not drawn) | 6 | 15 | -5 | 0 | -5
Cc1ccc(-n2c(C)nc3oc4ccccc4c(=O)c3c2=O)cc1 | 15 | 56* | 3 | 10 | -5
COc1ccc(-c2csc(NC(=O)c3cc(C)oc3C)n2)cc1OC | . | . | . | 3 | 24
COc1cc2c(=O)n(CCC(=O)NCC3CCCO3)c(=O)n(CC(=O)Nc3ccc(C)cc3C)c2cc1OC (stereo not drawn) | . | . | . | -3 | 3
Cc1cc(=O)[nH]c(N/N=C/c2ccccn2)n1 | 10 | 4 | -8 | 10 | -30
CCCCn1c(N)c(N(CCOC)C(=O)CSc2ccc([N+](=O)[O-])cc2)c(=O)[nH]c1=O | . | . | . | -2 | 6
CS(=O)(=O)N1CCN(c2ccc([N+](=O)[O-])c(SCc3ccco3)c2)CC1 | 13 | 57* | -1 | 0 | 14
N=c1c(C(=O)NCc2ccccc2)cc2c(=O)n3ccccc3nc2n1Cc1ccco1 | -1 | 68* | -4 | 6 | 13
Cc1ccc(SC(C)C(=O)Nc2ccc(S(=O)(=O)N3CCOCC3)cc2)cc1 (stereo not drawn) | 10 | 53* | -9 | 8 | -4
Cc1ccc(S(=O)(=O)N2CCOCC2)cc1NC(=O)CSc1nnc2cc(C)c3ccccc3n12 | 10 | 54* | -18 | 20 | 9
CC(=O)Nc1ccc(NC(=O)CSc2ccc(-c3ccco3)nn2)cc1 | 1 | 59* | 1 | 22 | 34
O=c1oc2ccccc2c(Nc2ccccc2O)c1[N+](=O)[O-] | 19 | 58* | -17 | -7 | -9
Cc1ccc(S(=O)(=O)Nc2ccc(N3CCOCC3)cc2)cc1 | 1 | 8 | -7 | -3 | 10
O=C1OC(Nc2ccc3ncccc3c2)c2ccccc21 (stereo not drawn) | 28 | 56* | -18 | 3 | 55
COc1ccc(OC)c(NC(=O)CC2Oc3ccccc3NC2=O)c1 (stereo not drawn) | . | . | . | 4 | -4
CC(Oc1ccc(Br)cc1)c1nc2c3ccccc3nc(=S)n2[nH]1 (stereo not drawn) | 4 | 85* | -4 | -24 | -6
Oc1ccc(C=Nc2ccc3ncccc3c2)c(O)c1 | 56* | 68* | -51 | . | .
Nc1cccnc1Sc1ccc([N+](=O)[O-])cn1 | 0 | 50* | -28 | -12 | 53
CN(C)CCn1c2c(c(SCC(=O)NCc3ccccc3)nc1=O)CCCC2 | . | . | . | -6 | -2
